A short description of data set [1]: Clearance in female CD-1 mouse at 5 mg/kg, iv measured for 480 mins by LC-MS/MS analysis. The data set is classed as ADME, organism-based. The settings on record: in vivo. In short, it runs like this:
(§1)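 Female (or male, as per line) CD-1 mice, 3 per time point, given a single 5 mg/kg dose in 10% Kolliphor EL in saline (injections) or water (oral). Blood sampled 5–480 min; plasma extracted with CH₃CN and quantified by LC-MS/MS (ESI+, m/z 251.20) against a calibration curve in extracted plasma; parameters by non-compartmental analysis.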

The nature of data set [2]: Cmax in male CD-1 mouse at 5 mg/kg, iv measured for 480 mins by LC-MS/MS analysis. The data set is classed as ADME, organism-based. Set-up: time 480 min, dose 5 mg/kg, route iv. Particulars: in vivo. In short, it runs like this: as §1
Data set [3] in a line: Toxicity in Balb/c mouse assessed as pain administered as three escalating doses of 2 to 10 mg/kg, iv per week and measured for 10 days. Particulars: in vivo, 240 h, dose 2-10 mg/kg, time 10 day. The data set is classed as organism-based. In short, it runs like this:
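Female adult Balb/c mice, 6 per group, received IV injections 3 times weekly for 3 weeks at 2, 5 or 10 mg/kg. Dosing solutions were 0.4, 1 and 2 mg/mL in saline with 10% Cremophor, given at 5 mL/kg, with IP substitution when IV was impossible. Mice were weighed thrice weekly and observed daily, with necropsy at endpoint.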

The structures appear in SMILES notation.

Molecule `C#C[C@H](O)C#Cc1ccc(CCCCCCCC)cc1` showed a clearance in data set [1] of 47 mL/min/kg. In data set [2], this molecule displayed a peak concentration (Cmax) of 7 µM. Also, in data set [3], the Activity entry is “Non-Toxic”.

The record behind these values is ChEMBL document CHEMBL5370613, “Phenyl dialkynylcarbinols, a Bioinspired Series of Synthetic Antitumor Acetylenic Lipids” (J Med Chem, 2023).
